Assay results taken from PMC5679172 (The Journal of Experimental Medicine, 2017).

Tests used:
Format in all cases: cell-based, mouse
LPS-induced priming = LPS-induced priming in BMDMs; settings: for LPS-induced TNF-α production or pro–IL-1β expression: BMDMs treated with inhibitor before LPS stimulation
potassium efflux = experiment: intracellular potassium detection in BMDMs; settings: LPS-primed Nlrp3−/− BMDMs
How it was run: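 BMDMs plated overnight and primed with LPS 50 ng/ml for 3 h, then given test compound for 30 min and nigericin for 30 min. […] Intracellular K+ quantified by ICP optical emission spectrometry with yttrium as internal standard.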

chloride efflux = experiment: intracellular chloride detection in BMDMs; settings: LPS-primed Nlrp3−/− BMDMs
How it was run: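 BMDMs plated overnight and primed with LPS 50 ng/ml for 3 h, then given test compound for 30 min and nigericin for 15 min. Cells lysed in water for 15 min at 37°C and spun at 10,000 g for 5 min. Supernatant mixed with MQAE and signal read on a plate reader. Residual extracellular chloride subtracted using a control.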

AIM2 inflammasome = experiment: cytosolic poly; settings: LPS-primed BMDMs, cytosolic double-stranded DNA poly(dA:dT), IL-1β ELISA
How it was run: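 BMDMs plated at 5 × 10^5/ml and primed next day with LPS 50 ng/ml for 3 h. Test compound added for 30 min, then poly(dA:dT) (0.5 µg/ml) delivered by lipofection for 4 h. Supernatant IL-1β measured by ELISA.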

NLRC4 inflammasome = experiment: Salmonella infection-induced NLRC4 inflammasome activation in BMDMs; settings: LPS-primed BMDMs, IL-1β ELISA
How it was run: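 BMDMs plated at 5 × 10^5/ml and primed next day with LPS 50 ng/ml for 3 h. Test compound added for 30 min, then cells infected with Salmonella typhimurium for 4 h. Supernatant IL-1β measured by ELISA.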

Row | SMILES | LPS-induced TNF-α production or pro–IL-1β expression (LPS-induced priming) | nigericin-induced potassium efflux (decrease of intracellular potassium) (potassium efflux) | LPS-induced priming effects (LPS-induced priming; BMDMs) | nigericin-induced chloride efflux (decrease of intracellular chloride) (chloride efflux) | AIM2 inflammasome activation (AIM2 inflammasome) | NLRC4 inflammasome activation (NLRC4 inflammasome)
1 | Cc1ccc(S(=O)(=O)/C=C/C#N)cc1 [BAY 11-7082] | could suppress | – | – | – | – | –
2 | CC(O)CC(=O)O (stereo not drawn) [BHB, β-hydroxybutyrate] | could suppress | could suppress | – | – | – | –
3 | CC(C)(O)c1coc(S(=O)(=O)NC(=O)Nc2c3c(cc4c2CCC4)CCC3)c1 [MCC950] | – | could not | no effect | could inhibit | – | –
4 | O=C(O)c1ccccc1Nc1cccc(C(F)(F)F)c1 [flufenamic acid] | could suppress | could not | – | blocked | – | –
5 | O=C(/C=C/c1ccc(O)cc1)c1ccc(O)cc1O [isoliquiritigenin] | could suppress | – | – | – | – | –
6 | Cc1cccc(Nc2ccccc2C(=O)O)c1C [mefenamic acid] | could suppress | – | – | – | – | –
7 | C=C1C(=O)O[C@H]2[C@H]1CC/C(C)=C/CC[C@@]1(C)O[C@@H]21 [parthenolide] | could suppress | – | – | – | could also inhibit | could also inhibit
8 | C[S+]([O-])CCCCN=C=S (centres unmarked) [sulforaphane] | could suppress | – | – | – | could also inhibit | could also inhibit
